The full list was thinned out, with hits kept by preference.
INS promoter act = activators of insulin promoter-driven GFP, primary screen, imaging, TRM-6 cells, eGFP reporter, cell count; plate-scaled: unstimulated 0, stimulated control 100; activation, % at 2 µM; 0.81% of 130,000 active; AID 1296, 2008;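 active = activation at 2 µM above a set limit, confirmed on inspection of the cell images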;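 note: share of cells whose green reporter signal exceeds an intensity cutoff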
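material = TRM-6 human fetal islet cells, insulin promoter–eGFP reporter | input = 1,000 TRM-6 cells seeded per well | benchmarks = stimulated versus unstimulated wells as plate controls | measured by = automated fluorescence imaging of paraformaldehyde-fixed, Hoechst-counterstained cells, green channel | schedule = compound exposure 48 h, 37 °C | reagent = tamoxifen at 0.75 µM added at seeding for reporter induction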
Large screens that a line does not name were inactive.

Cc1cccc(NC(=O)N2CCC(n3nnc4cc(C)ccc43)CC2)c1	none
CNC(=O)CN(c1cc(OCCOC)c(Cl)cc1Cl)S(=O)(=O)c1ccc(OC)cc1	none
COc1ccc(C2CC(c3ccc(Br)cc3)=NN2C(=O)c2cccnc2)cc1 (stereo not drawn)	none
CCC(=O)N1CCN(c2nc(-c3ccc(Cl)cc3)cs2)CC1	INS promoter act 464.3
COc1cccc(N/C=C/C(=O)c2ccc(Br)cc2)c1	none
CCN1C(=O)/C(=C\c2ccc3c(c2)OCO3)C(C(=O)OC)=C1C	none
COc1ccc(NC(=O)C(Sc2nnc3ccccn23)c2ccccc2)cc1Cl (stereo not drawn)	none
CCc1nc(N)c(C#N)c(-c2ccc(OC)c(OC)c2)c1C	INS promoter act 83.3
O=C(Oc1cc(-c2ccccc2)no1)c1ccc(Cl)cc1	none
O=C(Nc1ccc(-n2cccc2)cc1)C1CC1	none
CCC/S(CC1CC1(Cl)Cl)=N\S(=O)(=O)c1ccc(C)cc1 (stereo not drawn)	none
O=C(Nc1ccccc1N1CCOCC1)c1cc(-c2ccncc2)nc2ccccc12	INS promoter act 235.7
Cc1ccc2nc(SC(C)C(=O)Nc3cccc([N+](=O)[O-])c3)[nH]c2c1 (stereo not drawn)	none
O=C(CN1C(=O)/C(=C/c2ccccc2F)Sc2ccccc21)N1CCN(c2ccccn2)CC1	none
CCOCCCN1CN(S(=O)(=O)c2ccc(Cl)cc2)c2nc3ccccc3nc21	none
CCOc1ccc(N(CC(=O)NCc2cccc(OC)c2)S(=O)(=O)c2c(C)noc2C)cc1	none
CC1(C)CC(=O)CC(C)(C)N1OC(=O)c1ccncc1	none
CCOc1cccc(N(C(=O)Cc2cccs2)C(C(=O)NC2CCCCC2)c2cccn2C)c1 (stereo not drawn)	none
O=C(c1ccc(N2CCOCC2)cc1)c1cccs1	none
O=C(NCc1cccs1)C1CCN(C(=O)NCc2ccccc2)CC1	none
CSc1nsc(SCC(=O)N2CCCCC2)n1	none
O/N=C/c1ccccc1Oc1ccccc1	none
COCCNC(=O)C(=O)NCCN1CCOCC1	INS promoter act 493.8
Cc1ccc(/C(=N/Nc2nc3ccccc3s2)C2=C(O)c3ccccc3C2=O)cc1	none
O=C1c2ccccc2C(=O)c2c1cccc2N1CCCC1	none
COC(=O)c1c(-c2ccncc2)csc1NC(=O)c1ccoc1C	none
COc1cccc(C2CC(c3ccc(NS(C)(=O)=O)cc3)=NN2C(=O)c2ccccc2)c1OC (stereo not drawn)	none
N#Cc1c(NCCCO)nc(-c2ccccc2)c2c1CCCC2	none
CCN1C(=O)C(=O)N(CC(=O)Nc2ccccc2Oc2ccccc2)C1=O	none
O=C(CCc1nc2ccccc2[nH]c1=O)OCC(=O)c1cccc2ccccc12	INS promoter act 83
CC(=O)c1cccc(NC(=O)c2nccnc2C(=O)O)c1	none
Cc1nnc2c(Oc3ccccc3)nc3ccccc3n12	INS promoter act 131.4
COCCn1c(C)cc(C(=O)CSc2nc3ccccc3s2)c1C	none
Cc1cc(OCCCCNC(C)C)cc(C(C)C)c1	none
O=C(Cc1ccc(F)cc1)NCC1CCCO1 (stereo not drawn)	none
CCOc1ccc([N+](=O)[O-])c(N)c1	none
Cc1ccc(-c2n[nH]c(=S)n2-c2ccccc2)cc1	INS promoter act 484.6
Cn1c(SCC#N)nnc1-c1cccnc1	none
Cc1cc(C)c(C)c(Oc2ncnc(N)c2[N+](=O)[O-])c1	none
COc1ccc(CN2CCN(Cc3csc(C(C)=O)c3)CC2CCO)c(C)c1C (stereo not drawn)	none
COc1ccc(NC(=O)/C=C/c2ccccc2)c([N+](=O)[O-])c1	none
COC(=O)C(Cc1cnc(Cl)s1)(C(=O)OC)c1ccccc1[N+](=O)[O-]	none
CCCN1CNc2c(c(=O)[nH]c(=S)n2CCc2ccccc2)C1	none
O=C(NCCc1ccccc1)c1ccc(-c2ccccc2C(F)(F)F)o1	none
Cc1ccc(-c2nnc3c(C(F)(F)F)nc4ccccc4n23)cc1	none
CN(CC(=O)Nc1ccccc1Cl)C(=O)CSc1ncc(C(F)(F)F)cc1Cl	none
O=S(=O)(NCc1ccc2c(c1)OCO2)c1cccc2cccnc12	none
Cc1ccc(-c2nn(-c3ccccc3)cc2CN(Cc2ccccc2)C(=O)c2ccco2)o1	none
CCS(=O)(=O)N1CCN=C1SCc1cccnc1	none
COC(=O)C1=C(C)NC(=S)NC1c1ccc(-c2ccccc2C(=O)OC)o1 (stereo not drawn)	INS promoter act 428.6
Cc1ccc(C(=O)Nc2ccc3nc(C)sc3c2)s1	INS promoter act 561.5
Cc1cc(C)n(C2CC(=O)N(c3ccccc3)C2=O)n1 (stereo not drawn)	none
CCCn1nnc(NC(=O)c2ccc(OCC)c(Cl)c2)n1	INS promoter act 623.1

High-throughput results deposited in PubChem by Columbia University Molecular Screening Center.
